Results on four molecules are retold here after ChEMBL document CHEMBL3525913, “Metabolism-dependent inhibition of CYP3A4 by lapatinib: evidence for formation of a metabolic intermediate complex with a nitroso/oxime metabolite formed via a nitrone intermediate” (Drug Metab Dispos, 2013).

The structures appear in SMILES notation.

In one series the test system is Liver microsome. Kind of series: Drug level in human liver microsomes treated with lapatinib at 50 uM by LC/MS/MS analysis. It counts as ADME. The method in brief:
(§1)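 Lapatinib 50 μM (added in DMSO) incubated 30 min at 37°C in 100 mM potassium phosphate pH 7.4 with HLM 1 mg/mL or recombinant CYP3A4+b5 / CYP3A5+b5 100 pmol/mL. Reaction started with NADPH 1 mM. Protein re-isolated by ultracentrifugation (100,000 x g, 4°C, 60 min), washed (KCl/EDTA), resuspended in phosphate buffer, ±2 mM ferricyanide 10 min 37°C, quenched with acetonitrile, then high-resolution LC/MS profiling.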

A further series deals with Cytochrome P450 3A4 (Homo sapiens, UniProt P08684). In words: Activity of recombinant CYP3A4 (unknown origin) assessed as compound formation treated with lapatinib at 50 uM by LC/MS/MS analysis. It counts as ADME. As to conditions: recombinant enzyme. Put shortly: as §1
Series [1] is described as follows: Retention time of the compound by LC/MS/MS analysis relative to lapatinib. It counts as physicochemical. Put shortly:
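Phenyl UPLC column (1.7 μm, 2.1 x 100 mm), 0.1% formic acid in water/acetonitrile, 0.4 mL/min. Gradient: 10% organic for 1 min, to 90% over 13 min, held 0.5 min. Detection by accurate-mass MS. Retention times expressed relative to lapatinib.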

The next series deals with Cytochrome P450 3A5 (Homo sapiens, UniProt P20815). In words: Activity of recombinant CYP3A5 (unknown origin) assessed as compound formation treated with lapatinib at 50 uM by LC/MS/MS analysis. Particulars: recombinant enzyme. It counts as ADME. The method in brief:
as §1

Sequence of Cytochrome P450 3A5 (P20815 whole entry): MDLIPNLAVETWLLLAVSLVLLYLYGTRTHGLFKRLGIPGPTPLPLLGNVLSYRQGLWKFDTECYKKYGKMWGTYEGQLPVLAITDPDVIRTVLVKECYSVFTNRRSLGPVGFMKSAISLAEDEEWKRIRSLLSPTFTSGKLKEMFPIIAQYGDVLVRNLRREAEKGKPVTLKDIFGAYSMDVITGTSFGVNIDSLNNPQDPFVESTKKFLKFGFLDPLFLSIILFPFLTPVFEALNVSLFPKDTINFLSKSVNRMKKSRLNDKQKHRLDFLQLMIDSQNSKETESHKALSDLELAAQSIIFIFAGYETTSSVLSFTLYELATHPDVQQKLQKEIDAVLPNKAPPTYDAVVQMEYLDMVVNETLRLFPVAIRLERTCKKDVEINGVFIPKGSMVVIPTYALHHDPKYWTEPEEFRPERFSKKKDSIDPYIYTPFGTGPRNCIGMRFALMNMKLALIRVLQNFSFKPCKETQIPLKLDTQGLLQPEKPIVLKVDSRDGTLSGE
Sequence of Cytochrome P450 3A4 (P08684 whole entry): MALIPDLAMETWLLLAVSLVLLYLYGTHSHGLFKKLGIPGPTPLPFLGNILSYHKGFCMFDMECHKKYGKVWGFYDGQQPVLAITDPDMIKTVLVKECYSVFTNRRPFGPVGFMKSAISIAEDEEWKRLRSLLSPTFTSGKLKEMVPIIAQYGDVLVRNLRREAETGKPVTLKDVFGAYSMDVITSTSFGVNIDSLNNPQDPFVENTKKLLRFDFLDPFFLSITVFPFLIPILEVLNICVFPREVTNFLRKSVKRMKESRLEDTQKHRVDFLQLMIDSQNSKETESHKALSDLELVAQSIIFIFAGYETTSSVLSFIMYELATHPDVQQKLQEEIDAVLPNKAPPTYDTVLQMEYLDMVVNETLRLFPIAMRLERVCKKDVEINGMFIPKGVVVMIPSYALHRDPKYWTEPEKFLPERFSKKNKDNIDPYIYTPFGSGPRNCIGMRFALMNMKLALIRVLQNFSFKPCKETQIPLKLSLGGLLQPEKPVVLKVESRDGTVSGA

As for `CS(=O)(=O)CCNCc1ccc(-c2ccc3ncnc(Nc4ccc(O)c(Cl)c4)c3c2)o1`, the Drug metabolism result with Liver microsome, on Cytochrome P450 3A4 and on Cytochrome P450 3A5 was “metabolite_detected” each time. In series [1], the Ratio is on record as 0.5.

`CS(=O)(=O)CCN(O)Cc1ccc(-c2ccc3ncnc(Nc4ccc(OCc5cccc(F)c5)c(Cl)c4)c3c2)o1`: the Drug metabolism result with Liver microsome, on Cytochrome P450 3A4 and at Cytochrome P450 3A5 was “metabolite_detected” in each case. Also, in series [1], the Ratio is given as 1.14.

Take `O/N=C/c1ccc(-c2ccc3ncnc(Nc4ccc(OCc5cccc(F)c5)c(Cl)c4)c3c2)o1`: the Drug metabolism entry in the series on Liver microsome, at Cytochrome P450 3A4 and at Cytochrome P450 3A5 was “metabolite_detected” each time. Further, in series [1], the Ratio came out at 1.18.

For the molecule `NCc1ccc(-c2ccc3ncnc(Nc4ccc(OCc5cccc(F)c5)c(Cl)c4)c3c2)o1`, the Drug metabolism entry in the series on Liver microsome, on Cytochrome P450 3A4 and at Cytochrome P450 3A5 was “metabolite_detected” in each case. Further, the Ratio in series [1] is 0.97.
